# Compound activity (PubChem BioAssay)
# PLCb3 inh: inhibitors of human phospholipase C beta3. inhibition, % at 12.2 µM. 370,000 tested, 0.18% active. AID 720704. Purified PLC-beta3, fluorogenic substrate, fluorescence. Q01970; in the data active = inhibition above about 11%;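 note: 0% = median of compound wells on plate and 100% = full blocker control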
# sPLA2-III inh: Inhibits HGIII-sPLA2 liposome hydrolysis, primary screen | 370,000 tested, 0.56% active | Q9NZ20 | AID 743126 | inhibition, % at 12.2 µM | QFRET BODIPY PC-A2 liposome hydrolysis, fluorescence;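 active = inhibition above mean plus 3 SD of compounds lying within the high and low control bounds, cut at about 19% in these data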;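 note: 0% = median of test compound wells and 100% = no enzyme DMSO wells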
# PLCg1 inh: inhibitors of human phospholipase C gamma1; purified PLC-gamma1, fluorogenic substrate, fluorescence; inhibition, % at 12.2 µM; AID 720700; P19174; 370,000 tested, 0.84% active
# TbMetRS inhib: Trypanosoma brucei MetRS inhibition; purified T. brucei MetRS, ATP depletion, Kinase-Glo luminescence; inhibition, % at 11.9 µM; 360,000 tested, 0.4% active; AID 624268;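 active = inhibition above a per-plate cutoff of the control wells' mean inhibition plus 3 SD, cut at about 5.5% in these data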;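 note: 0% = DMSO wells median and 100% = median of wells with control inhibitor compound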
#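 Test system – parasite MetRS enzyme · Reagent – substrates ATP, L-methionine and bulk Escherichia coli tRNA · Doses – 11.9 µM compound single dose, 0.9% DMSO · Times – 15 min enzyme-compound preincubation, 2 h reaction, 10 min detection, 25 °C · Signal – Kinase-Glo luminescence, ATP depletion format · Controls – DMSO-only wells as low control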
# PLCgamma1 ctr: PLC-gamma1 inhibition, counter-screen for PLC-beta3 hits. AID 743258. inhibition, % at 12.3 µM. shares compounds with PLCg1 inh. purified PLC-gamma1, fluorogenic substrate, fluorescence. 3,300 tested, 3.1% active
# PLCbeta3 conf: human PLC-beta3 inhibition, confirmation; shares compounds with PLCg1 inh; purified PLC-beta3, fluorogenic substrate fluorescence; inhibition, % at 12.3 µM; 3,300 tested, 1% active; AID 743261; in the data active = inhibition above about 11%
# * hit, by the source's call; / = no result shown. A selection: hits, their analogues and other compounds. The true share with any hit is near 1.9%. Cut-off read from the data, not from the text of the source, unless noted: active = inhibition above about 9.5%; inactive = the rest.
SMILES,PLCb3 inh,sPLA2-III inh,PLCg1 inh,TbMetRS inhib,PLCgamma1 ctr,PLCbeta3 conf
CC(C)CCN1C(=O)COc2ccccc2C1c1nnnn1-c1ccc2c(c1)OCCO2 (stereo not given),4,-6,-2,/,/,/
CCOc1ccc(-n2c(SCC(=O)Nc3cccc4ccccc34)nnc2-c2cccs2)cc1,-13,7,4,/,/,/
O=C(CCS(=O)(=O)c1ccccc1)N1CCCc2ccccc21,-8,7,0,0,/,/
CN(c1ccccc1)S(=O)(=O)c1ccc(NC(=S)NC(=O)C2CC2)cc1,6,4,10*,0,6,5
COC(=O)C(C)(C)c1cccnc1C#N,2,6,76*,0,77*,-1
O=C(Nc1cc2c(cc1[N+](=O)[O-])OCCO2)c1cccnc1,7,14,10*,0,-3,-1
O=C(OCC#CCSc1nnc(-c2ccccc2Cl)o1)c1ccc(F)cc1,-3,-1,-2,/,/,/
O=S(=O)(Nc1ccc(C(O)(C(F)(F)F)C(F)(F)F)cc1)c1cccc2cccnc12,-2,-53,10*,0,-2,-4
CC(C)C(c1nnnn1Cc1ccccc1)N(Cc1ccco1)Cc1cccs1 (stereo not given),0,-1,0,-1,/,/
O=C(O)CCSC1CC(=O)N(c2ccccc2)C1=O (stereo not given),-4,0,1,0,/,/
CC(NC(=O)Nc1ccccc1)C(c1cccs1)N1CCOCC1 (stereo not given),2,0,0,0,/,/
CC(=O)Nc1ccc(Sc2ccc([N+](=O)[O-])o2)cc1,4,-8,10*,0,5,-6
COc1ccc(NS(=O)(=O)Cc2ccccc2Cl)cn1,3,4,12*,0,-1,5
Cn1c(N)c(C(=O)CSc2nc3ccccc3c(=O)n2Cc2ccccc2)c(=O)n(C)c1=O,5,8,11*,0,-5,-4
COc1ccc(F)cc1S(=O)(=O)N1CCCN(S(=O)(=O)c2cc(F)ccc2OC)CC1,5,2,4,0,/,/
CC(=O)Nc1cnc(NC(=O)c2cccc(F)c2)cc1C,11*,13,7,-1,1,-1
COc1ccc(C(CC(=O)N2CCCC2)c2ccc(F)cc2)cc1 (stereo not given),2,8,11*,0,5,4
CC(=O)N1CCc2cc(S(=O)(=O)NCCC(=O)N(C)Cc3ccccc3F)ccc21,-5,6,1,/,/,/
COC(=O)[C@@]12CCCCC3=C1N(CCC3)C(=O)[C@H]2CC(=O)NCC1CCCCC1,2,0,2,/,/,/
COc1ccc(Cn2ccc3ccc(-c4ccc5ccn(Cc6cccc(F)c6)c5c4)cc32)cc1,-125,13,-85,/,/,/
CCCCNC(=O)C1(C)CCCCN1C(=O)c1ccc(F)c(C)c1 (stereo not given),6,7,14*,0,-3,0
S=C(NCc1ccncc1)Nc1ccc(Cl)c(Cl)c1,2,7,2,2,/,/
COc1ccc2c(c1)CNC2CS(=O)(=O)NCC(C)C (stereo not given),-44,4,-33,/,/,/
C=CCn1c(SCc2cccc(OC)c2)nnc1-c1ccncc1,0,6,12*,-1,0,-3
COc1ccc(-n2c(C)cc(/C=C3/SC(=S)N(C)C3=O)c2C)cc1,-3,8,11*,0,-23,-19
SMILES,PLCb3 inh,sPLA2-III inh,PLCg1 inh,TbMetRS inhib,PLCgamma1 ctr,PLCbeta3 conf
Cn1c(NC(=O)c2ccc(Cl)cc2Cl)cc(=O)n(C)c1=O,1,-6,0,0,/,/
COC(=O)c1cn(C)c2ccc(S(=O)(=O)N3CCCCC3)cc2c1=O,5,4,12*,0,8,2
O=C1NC[C@H](Cc2ccc(O)cc2)N(C[C@@H]2CCCN2C[C@H](Cc2ccc(O)cc2)N2C[C@H](Cc3ccccc3)N(CCc3ccccc3)C(=O)C2=O)C1=O,12*,-16,5,0,0,-1
Cc1ccc2nc(-c3ccc(NC(=O)CSc4nnc(-c5cccc(Cl)c5)n4Cc4ccco4)cc3)sc2c1,-83,0,-49,/,/,/
O=C(ON=C1CCN(c2ccc([N+](=O)[O-])cc2)CC1)c1ccccc1,0,-10,9.9*,0,-6,-4
O=C(Nc1cccc(Cl)c1)Nc1cc(S(=O)(=O)N2CCOCC2)ccc1N1CCCC1,0,9,11*,1,-11,-6
CCOC(=O)c1cc(-c2csc(Nc3c(C)cc(C)cc3C)n2)on1,1,-5,9.8*,-1,-8,-4
Cc1ccc(C(NC(N)=O)c2ccccc2)cc1 (stereo not given),4,3,12*,-1,-8,-6
O=c1ccn2c(n1)OC1CC2OC1COC(c1ccccc1)(c1ccccc1)c1ccccc1 (stereo not given),2,-18,2,/,/,/
O=C(Cn1c(NCCO)nc2ccccc21)c1ccccc1,1,-6,-1,1,/,/
COc1ccccc1C(=O)Nc1ccc(C)cc1C(=O)c1ccccc1,4,4,9.7*,-1,0,-1
COc1ccc(NS(=O)(=O)c2cccc(C(=O)NNC(=O)COc3ccccc3)c2)cc1,-3,-30,9.6*,-1,-8,-260
CC(=O)CC[C@@H]1CC[C@]2(CCCN(C(=O)C(C)(C)C)C2)O1,1,2,-1,/,/,/
O=C(O)CCC1COc2ccccc2O1 (stereo not given),10,8,11*,0,1,-3
CCOc1ccc(-n2c(SCC(=O)Nc3cccc4ccccc34)nnc2-c2ccncc2)cc1,-1,7,-1,/,/,/
O=C(CCNc1cc(Cl)cc(Cl)c1)c1cccs1,5,-20,13*,-1,11*,4
CCN1CCN(c2nc(N)c([N+](=O)[O-])c(Nc3ccc(C)cc3)n2)CC1,8,-14,13*,0,-6,5
COc1ccc(-c2ccc3c(n2)CCCN3S(=O)(=O)c2ccccc2)cc1,-15,3,-7,/,/,/
CCOC(=O)C1CCN(C(=O)c2cc(C)n(C(C)(C)C)n2)CC1,-3,0,11*,0,-2,0
CCc1nc2nc(C)c(NS(=O)(=O)c3ccc(F)cc3)c(=O)n2[nH]1,8,11,11*,-1,-2,1
CCOC(=O)[C@@]12CCCC3=C1N(CCC3)C(=O)[C@H]2CC(=O)N1CCOCC1,1,8,-1,/,/,/
COc1ccc(CNC(=O)CCC(=O)Nc2nnc(CC(C)C)s2)cc1,-3,0,12*,1,-6,-4
COc1ccc(N2CCN(C(=O)CNC(=O)Cc3ccccc3)CC2)cc1,-12,10,10*,-1,-5,-2
